Results published in publication PMC8463510 (Acta Pharmaceutica Sinica. B, 2021).
Values after ≈ are worked out from the molar mass of the structure shown.

Tests used:
[1] = Apparent solubility in vitro; assay type: physicochemical; details: thermodynamic from solid; for solubility at 2 h: 25 °C
[2] = Oral pharmacokinetics / bioavailability in rats; assay type: in vivo; details: male, Sprague-Dawley, rat, plasma, 4 mg/kg
Procedure, shortened: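 Male SD rats (250 ± 50 g), fasted 12 h with water, randomised to groups, n = 6. Test compound or its cyclodextrin/CD-MOF formulations were suspended in 0.5% CMC-Na and given orally at 4 mg/kg (as parent). Orbital blood was taken into heparin at 0–24 h, and plasma stored at −80 °C. Progesterone internal standard, acidified-acetonitrile precipitation, HPLC–MS/MS MRM positive ion (m/z 319.2 → 273.2). PK by […] analysis; mean ± SD.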

[3] = azilsartan loaded in CD-MOF; cited from earlier work
[4] = azilsartan loaded in CD-MOF, SD rats; cited from earlier work

solubility at 2 h ([1]; pH 1, simulated gastric fluid) [µg/mL]	solubility at 2 h ([1]; pH 4.5, aqueous buffer) [µg/mL]	solubility at 2 h ([1]; pH 6.8, aqueous buffer) [µg/mL]	solubility ([1]; KOH solution, pH 11, aqueous buffer) [µg/mL]	solubility at 2 h ([1]; distilled water, water) [µg/mL]	AUC(0-t) [2] [ng·h/mL]	Cmax [2] [ng/mL]	Tmax [2] [h]	SMILES	apparent solubility, times of the API [3] [times]	bioavailability, times that of API [4] [times]
< 0.02	< 0.02	20.1 (≈ 63 µM)	240 (≈ 753 µM)	0.13 (≈ 0.407 µM)	590	61 ± 39	3.01	C[C@@]12CC[C@@H]3[C@@](CC[C@H]4[C@@]3(C)CCC[C@@]4(C)C(=O)O)(CC1=O)C2 [STV, Isosteviol]		
								CCOc1nc2cccc(C(=O)O)c2n1Cc1ccc(-c2ccccc2-c2noc(=O)[nH]2)cc1 [azilsartan]	340	9.7
